Experimental data from ChEMBL document CHEMBL4190276, “Design, synthesis and evaluation of coumarin-pargyline hybrids as novel dual inhibitors of monoamine oxidases and amyloid-β aggregation for the treatment of Alzheimer's disease” (Eur J Med Chem, 2017).
pIC50: −log10 of the molar value.

Columns and labels:
[1] = Permeability of the compound in PBS/EtOH at […] after 16 hrs by PAMPA; type: ADME; conditions: read-out: Peff
Homo sapiens = species: Homo sapiens; assay: Selectivity index, ratio of IC50 for recombinant human MAO-A to IC50 for recombinant human MAO-B
Procedure, shortened: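 Commercial human MAO-A (1.1 μg protein) and MAO-B (7.5 μg protein) adjusted to equal velocity (165 pmol p-tyramine/min). Compounds from 10 mM DMSO stock diluted in 0.05 M potassium phosphate, pH 7.4. Preincubated with enzyme 15 min at 37 °C in the dark; 200 μM Amplex Red, 2 U/mL HRP, 2 mM p-tyramine added for 20 min at 37 °C.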

[2] = molecular target: T1, Amine oxidase [flavin-containing] A (Homo sapiens, UniProt P21397); assay: Inhibition of recombinant human MAO-A using p-tyramine as substrate preincubated for 15 mins followed by substrate addition measured after 20 mins by amplex red reagent based fluorescence assay
T1 sequence (P21397 whole entry): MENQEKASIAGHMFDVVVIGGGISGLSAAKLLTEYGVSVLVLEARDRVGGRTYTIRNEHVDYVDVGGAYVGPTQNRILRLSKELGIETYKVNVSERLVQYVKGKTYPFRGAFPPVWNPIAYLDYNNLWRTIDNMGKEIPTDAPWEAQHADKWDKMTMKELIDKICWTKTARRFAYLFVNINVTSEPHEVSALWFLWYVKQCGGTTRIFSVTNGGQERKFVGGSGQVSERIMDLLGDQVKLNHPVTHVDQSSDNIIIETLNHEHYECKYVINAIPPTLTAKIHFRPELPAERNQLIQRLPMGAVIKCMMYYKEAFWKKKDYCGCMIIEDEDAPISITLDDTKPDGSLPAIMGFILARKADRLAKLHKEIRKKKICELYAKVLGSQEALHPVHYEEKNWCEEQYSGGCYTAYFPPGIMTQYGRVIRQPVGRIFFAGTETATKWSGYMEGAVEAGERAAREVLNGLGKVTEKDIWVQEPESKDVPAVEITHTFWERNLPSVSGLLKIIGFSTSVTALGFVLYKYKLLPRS

[3] = molecular target: T2, Amine oxidase [flavin-containing] B (Homo sapiens, UniProt P27338); assay: Inhibition of recombinant human MAO-B using p-tyramine as substrate preincubated for 15 mins followed by substrate addition measured after 20 mins by amplex red reagent based fluorescence assay
T2 sequence (P27338 whole entry): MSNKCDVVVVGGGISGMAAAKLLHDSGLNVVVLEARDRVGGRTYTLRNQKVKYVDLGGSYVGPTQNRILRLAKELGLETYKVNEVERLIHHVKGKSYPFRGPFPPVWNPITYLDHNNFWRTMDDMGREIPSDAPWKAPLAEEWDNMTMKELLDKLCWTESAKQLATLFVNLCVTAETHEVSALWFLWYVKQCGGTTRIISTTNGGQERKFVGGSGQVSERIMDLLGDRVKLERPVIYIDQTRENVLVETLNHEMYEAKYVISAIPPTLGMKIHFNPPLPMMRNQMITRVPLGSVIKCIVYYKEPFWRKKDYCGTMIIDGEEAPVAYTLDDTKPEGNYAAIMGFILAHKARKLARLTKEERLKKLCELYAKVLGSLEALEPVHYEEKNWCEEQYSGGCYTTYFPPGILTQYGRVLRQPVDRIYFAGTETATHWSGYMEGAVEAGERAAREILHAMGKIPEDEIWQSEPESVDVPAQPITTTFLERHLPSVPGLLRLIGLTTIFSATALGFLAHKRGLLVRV

Mus musculus [4] = assay: Acute toxicity in Kunming mouse assessed as effect on serum ALT level at 2.4 mmol/kg, po administered as single dose via gavage measured continuously for first 4 hrs, intermittently for next 24 hrs and occasionally thereafter for 14 days; type: organism-based; conditions: in vivo
Procedure, shortened: (§1)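 Male KM mice (18–20 g), fasted overnight, given one oral 2.4 mmol/kg dose suspended in 0.5% CMC-Na. On day 14, orbital blood was collected before decapitation and serum AST and ALT activities measured against a control group. Mean ± SD of three independent experiments.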

Mus musculus [5] = assay: Nephrotoxicity in Kunming mouse at 2.4 mmol/kg, po administered as single dose via gavage measured continuously for first 4 hrs, intermittently for next 24 hrs and occasionally thereafter for 14 days […]; type: toxicity, organism-based; conditions: in vivo
Procedure, shortened: (§2)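 Male KM mice (18–20 g) received a single oral 2.4 mmol/kg dose in 0.5% CMC-Na suspension after an overnight fast. All animals were sacrificed on day 14 after dosing, and heart, liver and kidneys were examined macroscopically for damage.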

Mus musculus [6] = assay: Acute toxicity in Kunming mouse assessed as mortality at 2.4 mmol/kg, po administered as single dose via gavage measured continuously for first 4 hrs, intermittently for next 24 hrs and occasionally thereafter for 14 days; type: organism-based; conditions: in vivo
Procedure, shortened: (§3)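 Male KM mice (22 days old, 18–20 g), 15 in total, randomly split into 3 groups of 5. Kept on a 12 h light/dark cycle at 20-22 °C and 60-70% humidity, fasted overnight with free water. Single oral dose of 2.4 mmol/kg suspended in 0.5% CMC-Na. Mortality, behaviour, water and food intake, and body weight followed over 14 days.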

Mus musculus [7] = assay: Hepatotoxicity in Kunming mouse at 2.4 mmol/kg, po administered as single dose via gavage measured continuously for first 4 hrs, intermittently for next 24 hrs and occasionally thereafter for 14 days by […]; type: toxicity, organism-based; conditions: in vivo; procedure, shortened: as §2
Mus musculus [8] = assay: Acute toxicity in Kunming mouse assessed as abnormal change in body weight at 2.4 mmol/kg, po administered as single dose via gavage measured continuously for first 4 hrs, intermittently for next 24 hrs and occasionally thereafter for 14 days; type: organism-based; conditions: in vivo; procedure, shortened: as §3
Mus musculus [9] = assay: Acute toxicity in Kunming mouse assessed as effect on serum AST level at 2.4 mmol/kg, po administered as single dose via gavage measured continuously for first 4 hrs, intermittently for next 24 hrs and occasionally thereafter for 14 days; type: organism-based; conditions: in vivo; procedure, shortened: as §1
Mus musculus [10] = assay: Acute toxicity in Kunming mouse assessed as abnormal change in water consumption at 2.4 mmol/kg, po administered as single dose via gavage measured continuously for first 4 hrs, intermittently for next 24 hrs and occasionally thereafter for 14 days; type: organism-based; conditions: in vivo; procedure, shortened: as §3
Mus musculus [11] = assay: Cardiotoxicity in Kunming mouse at 2.4 mmol/kg, po administered as single dose via gavage measured continuously for first 4 hrs, intermittently for next 24 hrs and occasionally thereafter for 14 days by […]; type: toxicity, organism-based; conditions: in vivo; procedure, shortened: as §2
Mus musculus [12] = assay: Acute toxicity in Kunming mouse assessed as abnormal change in food consumption at 2.4 mmol/kg, po administered as single dose via gavage measured continuously for first 4 hrs, intermittently for next 24 hrs and occasionally thereafter for 14 days; type: organism-based; conditions: in vivo; procedure, shortened: as §3
[13] = molecular target: Amyloid-beta precursor protein (Homo sapiens) (UniProt P05067); assay: Inhibition of self-induced Amyloid beta (1 to 42) (unknown origin) aggregation at 25 uM after 48 hrs by thioflavin T-based fluorometric assay relative to control
Procedure, shortened: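 Aβ1-42 stock (2000 μM in 1% ammonium hydroxide) diluted in 50 mM phosphate pH 7.4. Peptide (final 25 μM) incubated with or without compound (25 μM) at 37 °C for 48 h. Then diluted in 50 mM glycine-NaOH pH 8.0 containing 5 μM thioflavin T, read after 5 min (ex 446/em 490 nm). Inhibition = (1 − IFi/IFc) × 100 after blank subtraction. Mean ± SD of three independent experiments.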

[14] = molecular target: T2, Amine oxidase [flavin-containing] B; assay: Irreversible inhibition of recombinant human MAO-B at 30 nM using p-tyramine as substrate preincubated for 15 to 60 mins followed by substrate addition and subsequent two-fold enzyme dilution measured after 15 mins by amplex red reagent based fluorescence assay; conditions: 0.25 h, 0.03 µM
PC-12 = assay: Cytotoxicity against rat PC12 cells assessed as reduction in cell viability up to 100 uM after 24 hrs by MTT assay; type: cell-based; conditions: pc-12, 24 h
Procedure, shortened: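 PC12 cells grown at 37 °C, 5% CO2 in DMEM with 10% bovine calf serum and penicillin/streptomycin; seeded 10,000 cells/well, switched to serum-free medium, then exposed to compound (0–100 μM) for 24 h. MTT added for 4 h at 37 °C, formazan dissolved in DMSO, absorbance read at 570 nm (reference 630 nm). Mean ± SD of three independent experiments.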

Amyloid-beta precursor protein (Homo sapiens), sequence (P05067 whole entry): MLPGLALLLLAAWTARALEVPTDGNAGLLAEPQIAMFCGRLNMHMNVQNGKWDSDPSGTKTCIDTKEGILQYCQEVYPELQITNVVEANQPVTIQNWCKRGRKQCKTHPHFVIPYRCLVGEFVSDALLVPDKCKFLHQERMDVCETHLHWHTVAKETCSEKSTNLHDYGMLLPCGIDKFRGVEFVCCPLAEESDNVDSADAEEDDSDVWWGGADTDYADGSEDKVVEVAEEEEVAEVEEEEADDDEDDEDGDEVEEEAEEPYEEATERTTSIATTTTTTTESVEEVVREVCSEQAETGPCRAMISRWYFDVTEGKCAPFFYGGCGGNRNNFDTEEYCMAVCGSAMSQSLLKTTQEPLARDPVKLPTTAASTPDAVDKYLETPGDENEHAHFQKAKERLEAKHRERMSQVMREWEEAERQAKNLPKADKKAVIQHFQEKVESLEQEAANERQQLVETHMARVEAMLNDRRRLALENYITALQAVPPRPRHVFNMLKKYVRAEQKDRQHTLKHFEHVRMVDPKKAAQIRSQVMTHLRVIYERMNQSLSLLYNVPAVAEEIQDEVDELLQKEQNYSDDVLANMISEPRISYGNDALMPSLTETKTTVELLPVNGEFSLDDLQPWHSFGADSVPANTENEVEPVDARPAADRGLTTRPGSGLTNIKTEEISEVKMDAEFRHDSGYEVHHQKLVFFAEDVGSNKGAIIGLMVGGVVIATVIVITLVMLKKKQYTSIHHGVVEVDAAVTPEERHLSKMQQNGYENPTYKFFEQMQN

Compound	Ratio IC50 (Homo sapiens)	pIC50 [2]	pIC50 [3]	also measured
C[C@]12CC[C@@H]3c4ccc(O)cc4CC[C@H]3[C@@H]1CC[C@@H]2O [ESTRADIOL]	–	–	–	Papp at 16 h [1]: 8 ×10⁻⁶ cm/s
C#CCN(CCOc1ccc2ccc(=O)oc2c1)Cc1ccc(OC)cc1	15.7	4.26	5.45	–
C#CCN(C)Cc1ccccc1 [PARGYLINE]	–	–	–	Activity (Mus musculus [4]): Non-Toxic; Activity (Mus musculus [5]): Non-Toxic; Activity (Mus musculus [6]): Non-Toxic; Activity (Mus musculus [7]): Non-Toxic; Activity (Mus musculus [8]): Non-Toxic; Activity (Mus musculus [9]): Non-Toxic; Activity (Mus musculus [10]): Non-Toxic; Activity (Mus musculus [11]): Non-Toxic; Activity (Mus musculus [12]): Non-Toxic
C#CCN(C)CCOc1ccc2ccc(=O)oc2c1	63.4	4.16	5.96	inhibition [13]: 36.4%
C#CCN(CCCCOc1ccc2ccc(=O)oc2c1)Cc1ccc(C)cc1	56.4	4.02	5.78	inhibition [13]: 50%
C#CCN(CCCOc1ccc2ccc(=O)oc2c1)Cc1ccc(C(C)C)cc1	10.2	4.11	5.12	–
C#CCN(CCCOc1ccc2ccc(=O)oc2c1)Cc1cccc(F)c1	6.59	4.53	5.35	–
C#CCN(C)CCCCOc1ccc2ccc(=O)oc2c1	121	5.48	7.57	Activity (Mus musculus [4]): Non-Toxic; Activity (Mus musculus [5]): Non-Toxic; Activity (Mus musculus [6]): Non-Toxic; Papp at 16 h [1]: 8.92 ×10⁻⁶ cm/s; Activity (Mus musculus [7]): Non-Toxic; Activity (Mus musculus [8]): Non-Toxic; Activity (Mus musculus [9]): Non-Toxic; inhibition (INH) [14]: Active; Activity (Mus musculus [10]): Non-Toxic; inhibition [13]: 54%; Activity (Mus musculus [11]): Non-Toxic; Activity (Mus musculus [12]): Non-Toxic; Activity (PC-12): Non-Toxic
C#CCN(CCOc1ccc2ccc(=O)oc2c1)Cc1ccc(C)cc1	10	4.25	5.25	–
C#CCN(CCOc1ccc2ccc(=O)oc2c1)Cc1ccccc1	10.8	4.05	5.08	–
C#CCN(CCCCOc1ccc2ccc(=O)oc2c1)Cc1ccccc1	91.4	4.05	6.01	–
C#CCN(CCCOc1ccc2ccc(=O)oc2c1)Cc1ccc(C)cc1	15.8	3.93	5.13	–
CCn1cc(C(=O)O)c(=O)c2cc(F)c(N3CCNC(C)C3)c(F)c21 (centres undefined) [LOMEFLOXACIN]	–	–	–	Papp at 16 h [1]: 1.05 ×10⁻⁶ cm/s
C#CCN(CCCCOc1ccc2ccc(=O)oc2c1)Cc1ccc(C(C)C)cc1	10.1	4.45	5.46	–
